Assay results reported in PMC4312754 (Neuropharmacology, 2014).
Residue numbers refer to the chain shown, from its start.

Assays:
Assay in all cases: two-electrode voltage clamp, Xenopus oocytes
Assay type in all cases: cell-based
5-HT3AB receptor [1] = target: T1, 5-HT3AB receptor (Homo sapiens, UniProt O95264+P46098, P46098:E124Q)
T1 sequence (P46098 24-478 E124Q): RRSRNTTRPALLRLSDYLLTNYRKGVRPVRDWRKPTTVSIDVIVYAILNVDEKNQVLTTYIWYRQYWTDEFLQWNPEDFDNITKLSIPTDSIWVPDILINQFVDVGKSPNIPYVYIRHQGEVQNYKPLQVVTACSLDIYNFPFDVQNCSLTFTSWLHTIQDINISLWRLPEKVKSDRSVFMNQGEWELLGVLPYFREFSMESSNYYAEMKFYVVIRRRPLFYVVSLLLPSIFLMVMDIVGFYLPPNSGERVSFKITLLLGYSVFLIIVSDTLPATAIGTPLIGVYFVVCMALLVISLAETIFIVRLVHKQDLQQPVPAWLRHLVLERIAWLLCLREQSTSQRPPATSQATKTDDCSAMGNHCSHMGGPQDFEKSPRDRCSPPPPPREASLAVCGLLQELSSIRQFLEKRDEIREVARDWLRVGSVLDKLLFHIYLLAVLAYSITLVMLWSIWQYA
T1 sequence (O95264 22-441): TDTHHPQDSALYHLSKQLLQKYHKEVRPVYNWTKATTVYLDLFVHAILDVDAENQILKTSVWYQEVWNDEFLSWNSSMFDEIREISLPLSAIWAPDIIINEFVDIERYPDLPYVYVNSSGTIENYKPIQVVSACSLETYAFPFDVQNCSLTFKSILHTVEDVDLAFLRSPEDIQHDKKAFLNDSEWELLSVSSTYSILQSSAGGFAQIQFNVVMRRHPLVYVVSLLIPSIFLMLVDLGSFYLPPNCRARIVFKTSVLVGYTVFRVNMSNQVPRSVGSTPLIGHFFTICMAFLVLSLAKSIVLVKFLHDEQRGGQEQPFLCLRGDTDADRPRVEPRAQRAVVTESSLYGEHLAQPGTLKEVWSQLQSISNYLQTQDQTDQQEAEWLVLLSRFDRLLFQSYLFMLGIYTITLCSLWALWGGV
How it was run: (§1)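 Human 5-HT3A and 5-HT3B subunits with point mutations were used. Defolliculated stage V–VI Xenopus oocytes were injected with 5–25 ng mRNA and incubated 24–72 h at 18 °C. Recordings were at 22–25 °C, holding at −60 mV. Agonist in Ca2+-free ND96 (pH 7.5) was applied for 15 s, then washed 116 s.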

5-HT3AB receptor [2] = target: T2, 5-HT3AB receptor (Homo sapiens, UniProt O95264+P46098, P46098:Y148A)
T2 sequence (P46098 24-478 Y148A): T1 sequence (P46098 24-478 E124Q) with Q101E, Y125A
T2 sequence (O95264 22-441): T1 sequence (O95264 22-441)
How it was run: as §1

5-HT3AB receptor [3] = target: T3, 5-HT3AB receptor (Homo sapiens, UniProt O95264+P46098, O95264:Y146A)
T3 sequence (P46098 24-478): T1 sequence (P46098 24-478 E124Q) with Q101E
T3 sequence (O95264 22-441 Y146A): T1 sequence (O95264 22-441) with Y125A
How it was run: as §1

5-HT3AB receptor [4] = target: T4, 5-HT3AB receptor (Homo sapiens, UniProt O95264+P46098, O95264:E122Q/P46098:E124Q)
T4 sequence (P46098 24-478 E124Q): T1 sequence (P46098 24-478 E124Q)
T4 sequence (O95264 22-441 E122Q): T1 sequence (O95264 22-441) with E101Q
How it was run: as §1

5-HT3AB receptor [5] = target: T5, 5-HT3AB receptor (Homo sapiens, UniProt O95264+P46098, O95264:E122A)
T5 sequence (P46098 24-478): T1 sequence (P46098 24-478 E124Q) with Q101E
T5 sequence (O95264 22-441 E122A): T1 sequence (O95264 22-441) with E101A
How it was run: as §1

[6] = target: T6, 5-HT3A receptor (homomeric) (Homo sapiens, UniProt P46098, Y148A)
T6 sequence (P46098 24-478 Y148A): T1 sequence (P46098 24-478 E124Q) with Q101E, Y125A

5-HT3AB receptor [7] = target: T7, 5-HT3AB receptor (Homo sapiens, UniProt O95264+P46098, O95264:E122Q/O95264:Y146A)
T7 sequence (P46098 24-478): T1 sequence (P46098 24-478 E124Q) with Q101E
T7 sequence (O95264 22-441 E122Q/Y146A): T1 sequence (O95264 22-441) with E101Q, Y125A
How it was run: as §1

5-HT3AB receptor [8] = target: T8, 5-HT3AB receptor (Homo sapiens, UniProt O95264+P46098, O95264:E122Q)
T8 sequence (P46098 24-478): T1 sequence (P46098 24-478 E124Q) with Q101E
T8 sequence (O95264 22-441 E122Q): T1 sequence (O95264 22-441) with E101Q
How it was run: as §1

In the case of `N=C(N)NC(=N)Nc1cccc(Cl)c1` [mCPBG], the EC50 (5-HT3AB receptor [1]) is reported as 3 ± 0.7 µM, the EC50 (5-HT3AB receptor [2]) is reported as 11.2 ± 0.6 µM and the EC50 (5-HT3AB receptor [3]) is reported as 4.3 ± 0.3 µM. It also gave an EC50 (5-HT3AB receptor [4]) of 2.4 ± 0.4 µM, an EC50 (5-HT3AB receptor [5]) of 2.4 ± 0.1 µM and an EC50 [6] of 24.7 ± 0.9 µM. The EC50 (5-HT3AB receptor [7]) was 3.5 ± 0.1 µM and the EC50 (5-HT3AB receptor [8]) was 2.3 ± 0.1 µM.
